# Sampled rows, rich in hits. Any-hit rate of the full collection: about 1.9%.
# TDP2 absorb: TDP2 (human) inhibition, absorbance primary screen; inhibition, % at 12.8 µM; recombinant TDP2, T5PNP hydrolysis, p-nitrophenol absorbance 415 nm; 0.34% of 370,000 active; AID 720702; O95551;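 active = inhibition above the mean of all tested compounds plus 3 SD, set per campaign, cut at about 25% in these data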
#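 test system = human TDP2 enzyme | input = TDP2 enzyme at 120 nM final | medium = 50 mM Tris-HCl pH 7.5 with Mg2+, KCl, DTT, BSA | also added = T5PNP substrate, 5 mM | times = 2 h at 37 °C | technique = epi absorbance | benchmarks = high control without enzyme, low control DMSO plus TDP2 | replication = each compound tested once, singlicate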
# MBD2 inh: MBD2-methylated oligo binding inhibition | Q9UBB5 | TR-FRET, MBD2 binding to methylated oligonucleotide | inhibition, % at 4.4 µM | 0.31% of 370,000 active | AID 686964; in the data active = inhibition above about 13%
# UHRF1 MBD2 ctr: human UHRF1 methylated DNA binding inhibitors. UHRF1 binding to methylated oligo, TR-FRET. Q96T88. 0.75% of 370,000 active. inhibition, % at 4.4 µM; in the data active = inhibition above about 21%;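 also: UHRF1 SRA domain binding a hemimethylated CpG hairpin DNA probe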
# Target sequence (Q96T88 whole entry, looked up, the tested form may be a part): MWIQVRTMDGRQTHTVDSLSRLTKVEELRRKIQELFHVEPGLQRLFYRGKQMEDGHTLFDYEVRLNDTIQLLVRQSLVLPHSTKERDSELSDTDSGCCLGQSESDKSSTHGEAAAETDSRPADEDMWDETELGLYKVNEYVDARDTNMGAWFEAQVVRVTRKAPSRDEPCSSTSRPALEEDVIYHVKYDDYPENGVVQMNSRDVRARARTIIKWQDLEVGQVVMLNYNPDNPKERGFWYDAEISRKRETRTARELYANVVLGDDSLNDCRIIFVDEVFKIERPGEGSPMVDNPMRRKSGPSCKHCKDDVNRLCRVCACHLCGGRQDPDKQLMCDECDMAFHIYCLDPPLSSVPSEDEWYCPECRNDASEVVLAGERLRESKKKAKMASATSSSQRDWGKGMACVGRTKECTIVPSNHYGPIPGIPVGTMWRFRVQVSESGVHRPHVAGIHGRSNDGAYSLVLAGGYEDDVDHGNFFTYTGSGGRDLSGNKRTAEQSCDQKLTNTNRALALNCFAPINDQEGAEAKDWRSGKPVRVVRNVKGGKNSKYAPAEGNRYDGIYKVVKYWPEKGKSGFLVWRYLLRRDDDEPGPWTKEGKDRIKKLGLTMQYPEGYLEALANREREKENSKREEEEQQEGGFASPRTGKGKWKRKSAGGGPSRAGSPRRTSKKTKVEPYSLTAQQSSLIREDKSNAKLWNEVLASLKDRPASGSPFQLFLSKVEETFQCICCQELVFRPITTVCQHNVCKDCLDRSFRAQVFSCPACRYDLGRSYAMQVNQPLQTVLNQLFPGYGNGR
# LEDGF integ inh: blocks HIV-1 LEDGF/p75-dependent DNA integration; 0.64% of 370,000 active; inhibition, % at 3.7 µM; AID 743269; TR-FRET IN-LEDGF/p75 DNA integration, Eu/Cy5;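 active = inhibition above the screen-wide mean plus 3 SD, cut at about 13% in these data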;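 also: signal is the Cy5 over europium emission ratio at 671 and 618 nm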
# Rin1-Abl PPI inh: human Rin1-Abl interaction inhibition | TR-FRET Rin1/Abl binding, biochemical | inhibition, % at 7.35 µM | 0.4% of 360,000 active; in the data active = inhibition above about 5%, passing the limit was not always enough
# Rin1-Abl confirm: Rin1-Abl interaction inhibition confirmation; shares compounds with Rin1-Abl PPI inh; TR-FRET Rin1-Abl binding, purified proteins; inhibition, % at 7.35 µM; 49% of 1,300 active; in the data active = inhibition above about 6.5%
# GFP quench-1: counter-screen for Rin1-Abl inhibitors: GFP fluorescence quenchers. shares compounds with Rin1-Abl PPI inh. inhibitors/quenchers counterscreen. inhibition, % at 6.75 µM. 8.5% of 1,300 active. AID 602125; in the data active = inhibition above about 6.5%;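 also: ABL1-eGFP fusion protein alone without its partner RIN1-SBP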
# GFP quench dose: GFP fluorescence interference dose response; AID 602182; 230 tested, under 10 active; shares compounds with Rin1-Abl PPI inh; IC50, µM; GFP fluorescence interference/quenching counterscreen;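 also: ABL1-eGFP fusion protein alone without its RIN1 binding partner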
# GFP quench-2: quenches GFP fluorescence in Rin1-Abl counterscreen. shares compounds with Rin1-Abl PPI inh. GFP fluorescence quenching counterscreen, biochemical. IC50, µM. 25 tested, under 10 active. AID 602397
# Hits are given with their value; i = inactive; nt = no result shown; ! = not confirmed by another sample. Unless noted, no rule for the calls is given here.
SMILES,TDP2 absorb,MBD2 inh,UHRF1 MBD2 ctr,LEDGF integ inh,Rin1-Abl PPI inh,Rin1-Abl confirm,GFP quench-1,others
Cn1cnc2c1c(=O)n(Cc1ccc(F)cc1Cl)c(=O)n2C,i,i,i,i,7.6,i,i,
Nc1c(C(=O)NCCN2CCOCC2)c2nc3ccccc3nc2n1CCc1ccccc1,i,i,i,i,i,nt,nt,
COc1ccc(C2(c3ccc(OC)cc3)NC(=O)N(CC(=O)Nc3ccccc3)C2=O)cc1,i,i,i,i,i,nt,nt,
COc1ccccc1OCCSc1nc2ccccc2c(=O)[nH]1,i,i,i,i,i,nt,nt,
Cc1ccccc1NC(=O)CN1C(=O)S/C(=C\c2ccc(-c3cc(C(=O)O)ccc3C)o2)C1=O,i,i,i,i,i,nt,nt,
Nc1nc(-c2ccc([N+](=O)[O-])cc2)cc(=O)[nH]1,i,i,i,i,13.5,11.2,i,
CC[C@]12c3[nH]c4ccc(OC)cc4c3CCN1C(=O)C(CC(=O)NCc1cccc(C(F)(F)F)c1)C[C@@H]2C(=O)N1CCN(C(=O)c2ccco2)CC1 (some centres not stated),i,i,i,i,18.1,21.2,i,GFP quench dose=i
CS(=O)(=O)N1CCC(C(=O)NCC2COc3ccccc3O2)CC1 (configuration not stated),i,i,i,i,nt,nt,nt,
CC(=O)Nc1ccc(S(=O)(=O)NCC2CCN(C(=O)C(=O)c3cccs3)CC2)cc1,i,i,i,i,nt,nt,nt,
CCCCCN1CCCCC(NC(=O)c2ccccc2OC)C1=O (configuration not stated),i,i,i,i,nt,nt,nt,
CC(C)N1CCCCC(NC(=O)c2ccccc2)C1=O (configuration not stated),i,i,i,i,nt,nt,nt,
COc1cccc(N(C)C(=O)[C@@H](C)[C@@H](O)c2ccc(C(C)=O)cc2)c1,i,i,i,i,nt,nt,nt,
Cc1c(C(=O)NCC(c2ccco2)N(C)C)oc2c(Cl)cccc12 (configuration not stated),i,i,i,i,39,47,i,GFP quench dose=i;GFP quench-2=i
CN1CCc2cccc3c2[C@H]1Cc1ccc(O)c(O)c1-3,i,i,i,i,15.8!,10.8,10.8,
Cc1ccc(NC2CCCN(C(=O)CN3C(=O)c4ccccc4C3=O)C2)cc1C (configuration not stated),i,i,i,i,9.8,i,i,
OC[C@H]1O[C@@H](c2nc(-c3ccc4c(c3)CCO4)no2)[C@H](O)[C@@H](O)[C@H]1O,i,i,i,i,i,nt,nt,
Cc1ccc(-c2nnc(N3CCN(C(=O)c4cccs4)CC3)c3ccccc23)cc1,i,i,i,i,6.3,i,i,
COc1ccc(C=O)cc1OS(=O)(=O)c1ccc(NC(C)=O)cc1,i,i,i,i,8.5,i,i,
CCCOc1ccc(/C=N\NC(=O)CCc2n[nH]c(=O)[nH]c2=O)cc1OC,i,i,i,i,7.8,8.8,i,
CCCOC(=O)CCCC[C@H]1SC[C@@H](NC(=O)OC)[C@H]1NC(=O)OC,i,i,i,i,i,nt,nt,
COc1ccccc1N1CCN(S(=O)(=O)c2ccc3c(c2)n(C)c(=O)c(=O)n3C)CC1,i,i,i,i,nt,nt,nt,
COc1ccc(OC)c(/C=N/NC(=O)c2cccc3ccccc23)c1,i,i,i,i,6.9,i,i,
COC(=O)[C@]12C[C@H](CC(=O)NCc3cccc(C(F)(F)F)c3)C(=O)N(CCc3ccc(OC)c(OC)c3)C1=C[C@H](C(C)C)O[C@@H]2C1CC1,i,i,i,i,nt,nt,nt,
CC(NS(=O)(=O)c1ccc2c(c1)CC(C)N2C(=O)C1CC1)c1ccccc1 (configuration not stated),i,i,i,i,9.5,i,i,
COC(=O)COc1cccc(NC(=O)c2ccccc2)c1,i,i,i,i,i,nt,nt,
SMILES,TDP2 absorb,MBD2 inh,UHRF1 MBD2 ctr,LEDGF integ inh,Rin1-Abl PPI inh,Rin1-Abl confirm,GFP quench-1,others
CC(Oc1cccc(Cl)c1)C(=O)Nc1nc(-c2ccccn2)cs1 (configuration not stated),i,i,i,i,7.1,i,i,
C[C@H]1COc2cc(N3CCCCC3)ccc2S(=O)(=O)N1,i,i,i,i,nt,nt,nt,
COC(=O)c1ccc(Cn2cnc3c(sc4nc(N5CCOCC5)c5c(c43)CCCC5)c2=O)o1,i,i,i,i,8.7,7.1,i,
Cc1ccc(NC(=O)CSc2nnc3n2CCCCC3)cc1,i,i,i,i,6.0,i,i,
CCOc1ncccc1C(=O)OC(C)C(=O)Nc1ccc(Cl)cn1 (configuration not stated),i,i,i,i,8.2,i,i,
COC(=O)c1ccccc1NC(=O)CN1C(=O)CSC1=O,i,i,i,i,i,nt,nt,
c1cnc(SCC2CCCCC2)c(-c2nc3ccccc3[nH]2)c1,i,i,i,i,nt,nt,nt,
COc1ccc(CNC2CCCc3ccccc32)c(OC)c1 (configuration not stated),i,i,i,i,6.2,i,i,
CC1=C(O)C(=O)C(C2=C(O)C(=O)C(C)=C(O)C2=O)=C(O)C1=O,i,i,i,i,46.5,37.4,27.7,
Cc1cccc(NC(=O)C(c2ccccc2Cl)N2CCOCC2)c1 (configuration not stated),i,i,i,i,8.2,i,i,
O=C(O)C1CCCC2CN3CCc4c([nH]c5ccccc45)C3C(O)C21 (configuration not stated),i,i,i,i,i,nt,nt,
COc1cc(C(=O)Nc2ccc(S(=O)(=O)N3CCOCC3)cc2)c([N+](=O)[O-])cc1OC,i,i,i,i,11,i,i,
O=c1c2ccccc2ccc2ccccc12,i,i,i,i,i,nt,nt,
O=C(Cc1ccc(NC(=O)C2CCN(C(=O)c3ccccc3)CC2)cc1)Nc1ccc(C(=O)N2CCOCC2)cc1,i,i,i,i,36,37,i,GFP quench dose=i;GFP quench-2=i
CCN(C)c1nc(C)nc2c1nnn2Cc1ccccc1,i,i,i,i,nt,nt,nt,
CCCCC(=O)Nc1ccc(C(=O)N2CCCC(C(=O)OCC)C2)cc1 (configuration not stated),i,i,i,i,7.3,i,i,
CCOc1ccc(CCNC(=O)c2ccc(Oc3ccccc3)cc2)cc1OCC,i,i,i,i,nt,nt,nt,

# Screening results: PubChem BioAssay, The Scripps Research Institute Molecular Screening Center
